Measurements published in paper PMC5224883 (Chemistry (Weinheim an der Bergstrasse, Germany), 2016).

Columns and labels:
[1] = Cyclic voltammetry of copper acetate complexes; format: physicochemical; details: 1 mM in acetonitrile, 0.1 M TBAPF6, 200 mV/s, vs SHE
Outline: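 Working electrode was a Pt button, with a Pt-wire counter electrode and an Ag-wire pseudo-reference electrode. Tests were run under N2. Potentials were referenced to SHE using ferrocene as an internal standard (+0.400 V versus SHE). Samples were Cu2+ acetate complexes.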

[2] = molecular target: CXCR4 (Homo sapiens, UniProt P61073); test: Chemokine-induced calcium signalling assay; format: cell-based; details: read-out: Ca^2+ flux IC50 CXCR4; CXCR4-positive U87 cell line, CXCL12 (SDF-1) induced Ca^2+ signalling, triplicate average
CXCR4, sequence (P61073 whole entry): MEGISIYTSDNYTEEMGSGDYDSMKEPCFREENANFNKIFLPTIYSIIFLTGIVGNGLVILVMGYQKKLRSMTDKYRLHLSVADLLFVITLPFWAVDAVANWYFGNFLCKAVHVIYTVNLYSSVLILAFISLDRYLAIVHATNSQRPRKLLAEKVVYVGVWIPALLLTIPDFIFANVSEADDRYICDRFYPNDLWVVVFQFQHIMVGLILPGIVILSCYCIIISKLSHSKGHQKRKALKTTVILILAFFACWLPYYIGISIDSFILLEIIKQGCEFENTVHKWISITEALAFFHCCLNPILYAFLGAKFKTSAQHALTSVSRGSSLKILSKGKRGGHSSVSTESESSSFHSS

With `CC(=O)[O-].[Cu+2].c1ccc(CN2CCCN3CCN(CCCN(Cc4ccccc4)CC3)CC2)cc1` [[Cu5(OAc)]^+] as the compound, how does the “Eox (Cu^2+/3+)” value [1] read?
Its value is “+1.516 V”.

What about the “Ered (Cu^2+/+)” value [1] of the same compound?
Its value is −0.641 V.

What about the “Eox (^Cu+/2+)” value ([1]; return oxidation) of the same compound?
Its value is −0.156 V.

And the IC50 [2]?
The IC50 was 156 nM.
